Measurements from ChEMBL document CHEMBL1148346, “Tiplaxtinin, a novel, orally efficacious inhibitor of plasminogen activator inhibitor-1: design, synthesis, and preclinical characterization” (J Med Chem, 2004).

What was measured:
[1] = molecular target: Plasminogen activator inhibitor 1 (Homo sapiens, UniProt P05121); assay: Inhibition of human plasminogen activator inhibitor-1
[2] = Relative bioavailability after oral dose of compound at 3 mg/kg in dogs; format: ADME, organism-based, Canis lupus familiaris; settings: dog, in vivo
Outline: (§1)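 Male beagle dogs given a single oral dose of 3 mg/kg. Plasma sampled, with Cmax and half-life derived and relative bioavailability calculated.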

[3] = Apparent half-life after single intravenous bolus of 1 mg/kg in dogs; format: ADME, organism-based, Canis lupus familiaris; design: dose 1 mg/kg, route intravenous; settings: dog, in vivo
Outline: (§2)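 Male beagle dogs given a single iv bolus of 1 mg/kg. Plasma sampled, with apparent half-life, Cmax and AUC0-∞ derived.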

[4] = AUC after administration at 2000 mg/kg/day in rats; format: ADME, organism-based; settings: rat, plasma
[5] = AUC after administration at 100 mg/kg/day in dogs; format: ADME, organism-based, Canis lupus familiaris; settings: dog, plasma
[6] = AUC0-infinity after single intravenous bolus of 1 mg/kg in dogs; format: ADME, organism-based, Canis lupus familiaris; design: time infinity, dose 1 mg/kg, route intravenous; settings: dog, plasma; outline: as §2
[7] = Cmax after oral dose of compound at 3 mg/kg in dogs; format: ADME, organism-based, Canis lupus familiaris; design: dose 3 mg/kg, route oral; settings: dog, in vivo; outline: as §1
[8] = Half-life after oral dose of compound at 3 mg/kg in dogs; format: ADME, organism-based, Canis lupus familiaris; design: dose 3 mg/kg, route oral; settings: dog, in vivo; outline: as §1
[9] = Cmax after repeated oral dose of compound at 1 mg/kg in rats; format: ADME, organism-based; design: dose 1 mg/kg, route oral; settings: rat, in vivo
Outline: (§3)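 Male SD rats given repeated oral doses of 1 mg/kg. Plasma concentrations measured, with Cmax, half-life and AUC0-24 derived.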

[10] = Cmax after single intravenous bolus of 1 mg/kg in rats; format: ADME, organism-based; design: dose 1 mg/kg, route intravenous; settings: rat, in vivo
[11] = Half-life after repeated oral dose of compound at 1 mg/kg in rats; format: ADME, organism-based; design: dose 1 mg/kg, route oral; settings: rat, in vivo; outline: as §3
[12] = Apparent half-life after single intravenous bolus of 1 mg/kg in rats; format: ADME, organism-based; design: dose 1 mg/kg, route intravenous; settings: rat, in vivo
[13] = AUC0-24 after repeated oral dose of compound at 1 mg/kg in rats; format: ADME, organism-based; design: time < 24 hr, dose 1 mg/kg, route oral; settings: rat, plasma; outline: as §3
[14] = AUC0-infinity after single intravenous bolus of 1 mg/kg in rats; format: ADME, organism-based; design: time infinity, dose 1 mg/kg, route intravenous; settings: rat, plasma
Canis familiaris [15] = assay: Oral efficacy in dog thrombosis model at 3 mg/kg expressed as occlusion time; format: functional, Canis lupus familiaris
Outline: (§4)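 Anesthetized dogs dosed orally, then an electrolytic injury made in the coronary artery lumen. Occlusion was taken as zero flow, and flow, occlusion time and spontaneous reperfusion were monitored over 4 h. Three dogs per group, mean ± SEM.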

Canis familiaris [16] = assay: Oral efficacy in dog thrombosis model at 3 mg/kg expressed as arterial occlusion; format: functional, Canis lupus familiaris; outline: as §4
Canis familiaris [17] = assay: Oral efficacy in dog thrombosis model at 3 mg/kg expressed as spontaneous reperfusion; format: functional, Canis lupus familiaris; outline: as §4
Rattus norvegicus [18] = assay: Oral efficacy in rat thrombosis model at 1 mg/kg expressed as carotid flow reduction; format: functional
Outline: (§5)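 Anesthetized, instrumented rats dosed orally before chemical induction of an occlusive carotid artery thrombus. Time to occlusion, carotid flow, patency and thrombus weight compared with vehicle, four rats per group, mean ± SEM.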

Rattus norvegicus [19] = assay: Oral efficacy in rat thrombosis model at 1 mg/kg expressed as arterial occlusion; format: functional; outline: as §5
Rattus norvegicus [20] = assay: Oral efficacy in rat thrombosis model at 1 mg/kg expressed as occlusion time; format: functional; outline: as §5
Rattus norvegicus [21] = assay: Oral efficacy in rat thrombosis model at 1 mg/kg expressed as thrombus weight; format: functional; outline: as §5
[22] = Cmax after single intravenous bolus of 1 mg/kg in dogs; format: ADME, organism-based, Canis lupus familiaris; design: dose 1 mg/kg, route intravenous; settings: dog, in vivo; outline: as §2
Canis familiaris [23] = assay: Oral efficacy in dog thrombosis model at 3 mg/kg expressed as coronary flow reduction

Sequence of Plasminogen activator inhibitor 1 (P05121 whole entry): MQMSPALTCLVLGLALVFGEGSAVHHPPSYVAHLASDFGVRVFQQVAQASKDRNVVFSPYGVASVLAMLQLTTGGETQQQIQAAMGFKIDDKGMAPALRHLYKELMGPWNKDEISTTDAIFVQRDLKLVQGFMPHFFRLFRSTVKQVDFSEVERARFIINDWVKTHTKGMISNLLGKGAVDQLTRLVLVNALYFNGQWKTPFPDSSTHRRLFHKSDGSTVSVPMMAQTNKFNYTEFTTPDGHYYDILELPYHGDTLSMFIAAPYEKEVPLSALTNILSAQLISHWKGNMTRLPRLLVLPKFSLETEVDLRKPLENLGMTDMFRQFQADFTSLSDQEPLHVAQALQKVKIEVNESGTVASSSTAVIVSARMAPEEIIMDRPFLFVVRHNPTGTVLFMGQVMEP

In the case of CN(C)CCSc1ccc(/C=c2\[nH]c(=O)/c(=C/c3ccccc3)[nH]c2=O)s1, the IC50 [1] is reported as 8 µM.
CC(C)(C)c1ccc(Cn2cc(C(=O)C(=O)O)c3ccc(-c4ccc(OC(F)(F)F)cc4)cc32)cc1 gave an IC50 [1] of over 50 µM.
In the case of CC(C)(C)c1ccc(Cn2cc(C(=O)C(=O)O)c3cc(-c4ccc(OC(F)(F)F)cc4)ccc32)cc1, the IC50 [1] is reported as 16 µM.
Compound COc1cccc(-c2ccc3c(c2)c(C(=O)C(=O)O)cn3Cc2ccc(C(C)(C)C)cc2)c1 has an IC50 [1] of 21 µM.
Work on O=C(O)C(=O)c1cn(Cc2ccccc2)c2cc(-c3ccc(OC(F)(F)F)cc3)ccc12 yielded an IC50 [1] of 17 µM.
Work on Cc1cccc(-c2ccc3c(c2)c(C(=O)C(=O)O)cn3Cc2ccc(C(C)(C)C)cc2)c1 [ALEPLASININ] yielded an IC50 [1] of 8.6 µM.
For O=C(Nc1ccc(Cl)c(Cl)c1)c1ccc(CNc2cc([N+](=O)[O-])ccc2C(=O)O)cc1, the IC50 [1] was 13 µM.
For O=C(O)C(=O)c1cn(Cc2ccc(F)cc2)c2cc(-c3ccccc3)ccc12, the IC50 [1] was 35 µM.
Work on O=C(O)C(=O)c1cn(Cc2ccccc2)c2ccc(-c3ccc(OC(F)(F)F)cc3)cc12 [TIPLASININ] yielded a bioavailability [2] of 32%, a half-life [3] of 3.73 h and an AUC [4] of about 1510 µg·h/mL. For the same compound, the AUC [5] was about 613 µg·h/mL, the AUC(0-inf) [6] was 20.5 µg·h/mL and the Cmax [7] was 2140 ng/mL. The half-life [8] was 5.42 h, the Cmax [9] was 230 ng/mL and the Cmax [10] was 4950 ng/mL. The half-life [11] was 4.1 h, the half-life [12] was 2.95 h and the AUC at 24 h [13] was 0.96 µg·h/mL. The AUC(0-inf) [14] was 2.45 µg·h/mL, the Occlusion time (Canis familiaris [15]) was 71.6 min and the Arterial occlusion (Canis familiaris [16]) was 100%. The Spontaneous reperfusion (Canis familiaris [17]) was 100%, the Carotid flow reduction (Rattus norvegicus [18]) was 47.3% and the Arterial occlusion (Rattus norvegicus [19]) was 25%. It also gave an Occlusion time (Rattus norvegicus [20]) of 50.5 min, a Thrombus weight (Rattus norvegicus [21]) of 0.5 mg and a Cmax [22] of 13400 ng/mL. It also gave a Coronary flow reduction (Canis familiaris [23]) of 66%.
O=C(O)c1ccc(-n2c(-c3ccccc3)cc3c2CCc2ccccc2-3)cc1O gave an IC50 [1] of 13 µM.
With CC(C)(C)c1ccc(Cn2cc(C(=O)C(=O)O)c3cc(-c4cccc(C(C)(C)C)c4)ccc32)cc1 the IC50 [1] was 10 µM.
With O=C(O)C(=O)c1cn(Cc2ccccc2)c2cc(-c3ccccc3)ccc12 the IC50 [1] was 26 µM.
O=C(O)C(=O)c1cn(Cc2ccccc2)c2cccc(-c3ccc(OC(F)(F)F)cc3)c12 showed an IC50 [1] of over 50 µM.
